# From PubChem BioAssay
# IEC-6 tox: cytotoxicity in IEC-6 intestinal epithelial cells, primary screen, cytotoxicity control for KLF5 inhibitor project, cell-based, luminescence | 0.78% of 290,000 active | IEC-6 cytotoxicity, luminescence viability | AID 1825, 2009 | inhibition, % at 5 µM; in the data active = inhibition above about 22%
# Ba/F3 V617F tox: reduced viability of JAK2V617F-dependent Ba/F3 cells, primary screen, JAK2V617F inhibitor project, cell-based, Ba/F3 EpoR-JAK2V617F, luminescence; ATP luminescence; inhibition, % at 5.6 µM; 1.1% of 220,000 active;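 active = inhibition above the campaign mean plus 3 SD over all tested compounds, cut at about 24% in these data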;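 note: cytokine-independent growth of Ba/F3 cells driven by EpoR plus mutant JAK2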
# BaF3 parental: parental Ba/F3 cell viability inhibition, counter-screen for JAK2V617F inhibitor project, murine pro-B, CellTiter-Glo luminescence. CellTiter-Glo ATP luminescence. inhibition, % at 5.6 µM. 1.1% of 220,000 active. AID 1486, 2009;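 active = inhibition above a per-campaign cutoff, the mean inhibition of all tested compounds plus 3 SD, cut at about 27% in these data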
# b-catenin transl: modulators of beta-catenin nuclear translocation, primary screen, imaging, HeLa cells, immunofluorescence, high-content; AID 1665, 2009; nuclear translocation activity, % at 5 µM; 0.3% of 190,000 active;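 active = nuclear translocation activity above 50% at 5 µM, with a well cell count of 50 or more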;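 note: per-cell ratio of nuclear to cytoplasmic median beta-catenin stain intensity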
#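 Test system: human HeLa cells, endogenous beta-catenin. Times: 24 h compound exposure, 37°C. Measured by: beta-catenin immunofluorescence imaging with DAPI.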
# MT stabilizer: microtubule stabilizers in HeLa cells, primary screen, imaging, high-content imaging; HeLa tubulin immunostaining HCS, 24 h; share of cells brighter than vehicle mean+2SD; % tubulin-high responders, % at 10 µM; 0.83% of 200,000 active; AID 2205, 2009;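 active = plate Z-score above 3 for both tubulin-high and condensed-nucleus cell shares, with cell loss under 80%, at 10 µM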;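 note: anti alpha tubulin signal scored within the nucleus-defined area of each cell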
# APP transl inh: inhibitors of APP translation via 5'UTR reporter, primary screen, APP 5'UTR luciferase, SH-SY5Y cells; SH-SY5Y APP 5'UTR-luciferase reporter, luminescence; inhibition, % at 2 µM; 0.82% of 190,000 active;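 active = inhibition above a set limit, derived from the sample mean plus 3 SD, cut at about 45% in these data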
# Numbers stand for hits; . = inactive; / = no result shown. Hits are enriched below; roughly 2.2% of the tested compounds scored in any of these assays.
SMILES,IEC-6 tox,Ba/F3 V617F tox,BaF3 parental,b-catenin transl,MT stabilizer,APP transl inh
CN(C)c1ccc(-c2n[nH]c(=S)n2-c2ccccc2)cc1,.,.,.,.,.,.
CCCCCCOc1ccc(/C(N)=N/O)cc1,.,27.0,36.8,.,.,.
Nc1cc(=O)[nH]c(SCc2nc3ccccc3n2Cc2ccccc2)n1,.,.,.,.,.,46.3
Cc1nc2c3cc(F)ccc3n(CCN3CCCCC3)c2s1,.,.,.,.,14,.
CCCCN(Cc1ccccc1)C(=O)C1CCCN(S(=O)(=O)c2cnc[nH]2)C1 (stereo not given),.,.,.,/,.,48
Cc1cccc(NC(=O)c2sc(C)nc2C)c1,.,.,.,.,.,.
COCCCN=C1NN=C(c2cc(C)n(-c3ccccc3F)c2C)CS1,.,.,.,92,19,.
CN(Cc1ccccc1)C(=O)[C@@H]1CCCN1S(=O)(=O)c1ccc(Cl)cc1,.,/,/,/,/,/
Cc1nc(Nc2ccccc2)sc1C(=O)c1ccccc1,.,.,.,.,/,/
FC(F)(F)c1cccc(NC(=S)N(CCCN2CCCC2)Cc2cccn2Cc2ccc(Cl)cc2)c1,.,.,.,.,76.4,.
COc1ccc2[nH]c(C(=O)N/N=C/c3ccc(O)cc3O)cc2c1,.,/,/,/,/,/
COc1ccc(NC(=O)C2Cc3cccc(OC)c3O/C2=N\O)cc1 (stereo not given),.,/,/,/,/,/
O=C(/C=C/c1ccc(F)cc1)NCCCn1ccnc1,.,/,/,/,/,/
COc1ccc2nc(NC(=O)c3cccc(OCc4c(C)noc4C)c3)sc2c1,.,.,.,72,30,86
CCOC(=O)c1c(C)[nH]c(C)c1S(=O)(=O)NCc1ccccc1OCC,.,/,/,/,/,/
O=C(Cc1cccs1)N/N=C/C(Br)=C/c1ccccc1,.,.,.,.,.,.
c1ccc(Nc2nc(-c3ccccc3)ns2)cc1,.,/,/,/,/,/
COc1ccc(CCCNC(=O)C2CCC(=O)N(CCc3cccc(F)c3)C2)cc1 (stereo not given),.,/,/,/,/,/
Cc1ccc(/C=C/C(=O)N2CCc3ccccc32)o1,.,.,.,/,10,.
COc1ccccc1C1CC(c2ccc(Br)cc2)=NN1C(=O)c1cccnc1 (stereo not given),.,.,.,83,15,.
NC1=NC(c2ccccc2)N=C(Nc2ccccc2)N1 (stereo not given),.,.,68.4,.,/,/
Cc1nnc(NC(=O)C2CCCN2C(=O)Nc2ccccc2)s1 (stereo not given),.,/,/,/,/,/
O=C(NNC1=C(C(=O)C(F)(F)F)CCC1)c1ccccc1O,.,.,.,/,.,.
CN(C)C(=S)Nc1ccc(Cc2ccncc2)cc1,.,/,/,/,/,/
Cc1ccc(NC(=O)CN2C(=O)S/C(=C\C(=O)Nc3ccc(Cl)cc3)C2=O)cc1,.,.,73,.,.,.
SMILES,IEC-6 tox,Ba/F3 V617F tox,BaF3 parental,b-catenin transl,MT stabilizer,APP transl inh
O=C(NCCC(=O)N1CCC2(CC1)NCCc1[nH]cnc12)c1cccc(Cl)c1,.,/,/,/,/,/
CC(C)C[C@@H](NC(=O)C1CCC(CNC(=O)[C@@H]2CCCN2C(=O)OC(C)(C)C)CC1)C(=O)O (stereo not given in full),.,/,/,/,/,/
CCC(c1nnc(SCC(=O)Nc2ccc(C(=O)N(C)C)cc2)n1Cc1ccccc1)N(C)C (stereo not given),.,/,/,/,/,/
COc1ccccc1N1CCN(C(=O)c2nn(-c3ccccc3OC)c(=O)c3ccccc23)CC1,.,.,.,.,.,.
CC(=O)N[C@@H]1[C@@H](O)[C@@H]2OC(c3ccccc3)OC[C@H]2O[C@@H]1N=[N+]=[N-] (stereo not given in full),.,/,/,/,/,/
O=C(Cc1nnc(NC(=O)c2cccc([N+](=O)[O-])c2)s1)NCc1ccccc1,.,/,/,/,/,/
COc1ccc(C(C)=O)cc1COC(=O)CCNS(=O)(=O)c1ccc(C(C)=O)cc1,.,/,/,/,/,/
O=C1c2nccnc2C(=O)N1c1ccc(C(F)(F)F)cc1,.,.,.,.,.,.
CCN(CC)c1ccc(NC(=O)c2cccc(OC)c2)c(C)c1,.,.,.,/,52.7,.
CC1CCC(C(C)C)C(OC(=O)Cn2c(-c3ccc(Cl)cc3)[n+](C)c3ccccc32)C1 (stereo not given),.,99,95,.,/,/
CCN1CCN(c2cc(C)c3cc(NC(=O)c4ccc(Br)o4)ccc3n2)CC1,.,.,.,.,25,.
Fc1ccc(Br)cc1C1C=C(c2ccc(Br)s2)Nc2ncnn21 (stereo not given),.,.,.,50.3,.,.
Cn1c(Oc2ccc(Cl)c3cccnc23)nc2c1c(=O)n(Cc1ccccc1Cl)c(=O)n2C,.,.,94.1,.,.,.
COC(=O)C1=C(C)C(c2ccc(OC)cc2OC)NC(=O)N1 (stereo not given),.,.,.,.,.,.
O=C1CC(c2cccc([N+](=O)[O-])c2)c2c(ccc3ccccc23)N1 (stereo not given),.,.,.,.,50.0,.
CCCCCCCC[n+]1cccc2c3ccccc3ccc21,45,100,85,/,.,.
COc1nc(-c2cccs2)cc(-c2ccc(C)cc2)c1C#N,.,.,.,.,41.7,.
Cc1cc(=O)[nH]c(SCC(=O)Nc2ccccc2C#N)c1C#N,.,.,.,.,44,.
CC(C)Oc1ccccc1C1CC(=O)Nc2cc3c(cc21)OCO3 (stereo not given),84.1,73.2,75.5,.,20.6,91.9
CCCOC1CCCN(C(=O)c2cc(COc3ccc(-n4cncn4)cc3)on2)C1 (stereo not given),.,/,/,/,/,/
N=C(N)c1ccc(OCCCCCOc2ccc(C(=N)N)cc2)cc1,.,63.4,53.0,.,.,.
O=c1nc(SCc2ccccc2Cl)nc(-c2ccc(Cl)cc2)[nH]1,.,.,.,.,/,/
O=S(=O)(Nc1ccc(Br)cn1)c1ccc(Cl)s1,.,/,/,/,/,/
O=C(NCCCCCCNC(=O)N1CCCCCC1)N1CCCCCC1,.,50,55,.,.,.
Cc1ccc(C(=O)N/C(=C/c2ccc(N(C)C)cc2)C(=O)NCC2CCCO2)cc1 (stereo not given),.,/,/,/,/,/
SMILES,IEC-6 tox,Ba/F3 V617F tox,BaF3 parental,b-catenin transl,MT stabilizer,APP transl inh
CCN(CC)CCOC(=O)c1ccc(NC(=O)c2ccc(Cl)c(S(=O)(=O)N3CCCCCC3)c2)cc1,.,.,.,.,25,.
CC[n+]1c(/C=C2\C=C(C)CC(C)(C)C2)sc2ccccc21,.,56,60,.,.,.
COc1ccc(C(C)=O)cc1COC(=O)CNC(=O)c1cc(C)cc(C)c1,.,70,38,.,.,.
O=C(N/N=C/c1ccc2c(c1)OCO2)c1sc2cccc(Cl)c2c1Cl,.,.,.,.,22,.
COc1ccccc1Oc1ccc(S(=O)(=O)N2CCOCC2)cc1S(=O)(=O)N1CCOCC1,.,.,.,.,.,.
CCCCN(CC)Cc1c(O)ccc2c(-c3ccccc3)cc(=O)oc12,.,.,29.0,.,/,/
O=C(N/N=C/c1ccc2c(c1)OCO2)c1sc2cc(Cl)ccc2c1Cl,.,.,.,.,19,.
O=C(NNC(=O)C1CCN(c2ncccn2)CC1)c1ccc(Cl)cc1,.,.,90,.,.,.
COC(CN(C)S(=O)(=O)c1cc2c3c(c1)CCN3C(=O)CC2)OC,.,/,/,/,/,/
